Test results: ChEMBL document CHEMBL1124425, “Alkylating partial muscarinic agonists related to oxotremorine. N-[4-[(2-haloethyl)methylamino]-2-butynyl]-5-methyl-2-pyrrolidones” (J Med Chem, 1989)

Columns and labels:
[1] = Acute toxicity of compound when injected intravenously in mice; type: organism-based; conditions: mouse, in vivo, iv
[2] = Half life of compound was determined in 50 mM phosphate buffer (pH 7.4) at 37 degree celsius; type: ADME
Summary of the method: (§1)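 Solvolysis in 50 mM phosphate buffer pH 7.4 at 37 °C. Halide release by argentometric titration. Aziridinium ion quantified by thiosulfate reaction and iodine back-titration. k1 and k2 obtained by unweighted Gauss-Newton nonlinear fit, with half-lives following from them.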

[3] = Dissociation constant of compound was determined at muscarinic receptor in the rat cerebral cortex; type: tissue-based
Summary of the method: (§2)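 Male Sprague-Dawley rat cerebral cortex homogenised in 50 mM phosphate buffer pH 7.4 and centrifuged at 30000g. Competition against 0.3 nM (-)-[3H]NMS with the aziridinium ions, 1 h at 0 °C, triplicates, five experiments. Nonspecific binding taken with 10 µM atropine. Two-site fit by unweighted nonlinear regression gave KH and KL, which were corrected for [3H]NMS occupancy.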

Rattus norvegicus = species on record: Rattus norvegicus; assay: Rate constants of compound was determined at muscarinic receptor in the rat cerebral cortex; type: ADME
Summary of the method: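 Rat cortex homogenate (25 mg wet tissue/mL, 50 mM phosphate pH 7.4), preincubated 10 min at 37 °C. Precyclized haloethylamines then added at 0.1 mM to 1 nM final for 30 min. Reaction stopped with thiosulfate (1.0 mM) and atropine (0.1 mM), and tissue washed four times. Residual binding of 0.4 nM [3H]QNB measured over 1 h at 37 °C. Rate equation fitted by unweighted nonlinear regression, using initial aziridinium concentration.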

[4] = Rate constant for decay of compound was determined in 50 mM phosphate buffer (pH 7.4) at 37 degree celsius; type: ADME; summary of the method: as §1
[5] = First order rate constant of compound was determined in 50 mM phosphate buffer (pH 7.4) at 37 degree celsius; type: ADME; summary of the method: as §1
[6] = Binding affinity of compound towards muscarinic receptor using radioligand [3H]NMS in the rat cerebral cortex; type: tissue-based; summary of the method: as §2
[7] = Percentage affinity of compound towards muscarinic receptor sites in the rat cerebral cortex; type: tissue-based; summary of the method: as §2
[8] = Ratio of binding constants KL to KH was determined; summary of the method: as §2
[9] = Equilibrium binding parameters of compound was determined at muscarinic receptor in the rat cerebral cortex; type: tissue-based; summary of the method: as §2
[10] = First order rate constant of compound was determined in 50 mM phosphate buffer (pH 7.4) at 24 degree celsius; type: ADME
Summary of the method: (§3)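 Solvolysis in 50 mM phosphate buffer pH 7.4 at 24 °C. Halide release measured by argentometric titration. Aziridinium ion was reacted with thiosulfate, and the excess was back-titrated with iodine. k1 (cyclisation) and k2 (aziridinium decay) came from an unweighted Gauss-Newton fit of kinetic models.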

[11] = Rate constant for decay of compound was determined in 50 mM phosphate buffer (pH 7.4) at 24 degree celsius; type: ADME; summary of the method: as §3

## CC1CCC(=O)N1CC#CCN(C)CCCl (configuration not stated)
[1]
  LD50: 396 µmol/kg
[2]; buffer
  T1/2: 15.3 min
[2]; phosphate buffer
  half-life: 27.7 min
[3]
  KA: 0.058 µM
Rattus norvegicus
  K3: 0.091 min⁻¹
[4]
  K2: 0.045 min⁻¹
[5]
  K1: 0.025 min⁻¹

## CC1CCC(=O)N1CC#CC[N+]1(C)CC1 (configuration not stated)
[6]
  Ki: 53 nM

## CN(CC#CCN1CCCC1=O)CCCl
[3]
  KA: 0.79 µM
Rattus norvegicus
  K3: 0.064 min⁻¹
[4]
  K2: 0.033 min⁻¹
[5]
  K1: 0.019 min⁻¹

## CN(CC#CCN1CCCC1=O)CCBr
[3]
  KA: 0.35 µM
[7]
  Affinity: 16.5%
[8]
  Ratio: 466
Rattus norvegicus
  K3: 0.062 min⁻¹
[4]
  K2: 0.04 min⁻¹
[9]
  KH: 0.001 µM
  KL: 0.47 µM
[5]
  K1: 0.85 min⁻¹

## CC1CCC(=O)N1CC#CCN(C)CCBr (configuration not stated)
[1]
  LD50: 81 µmol/kg
[10]
  K1: 0.18 min⁻¹
[3]
  KA: 0.035 µM
[7]
  Affinity: 14.2%
[8]
  Ratio: 71
Rattus norvegicus
  K3: 0.096 min⁻¹
[11]
  K2: 0.0096 min⁻¹
[4]
  K2: 0.06 min⁻¹
[9]
  KH: 0.001 µM
  KL: 0.071 µM
[5]
  K1: 0.89 min⁻¹

## C[N+]1(CC#CCN2CCCC2=O)CC1
[6]
  Ki: 330 nM
